Results reported in ChEMBL document CHEMBL2062366, “Synthesis and biological evaluation of purpurealidin E-derived marine sponge metabolites: aplysamine-2, aplyzanzine A, and suberedamines A and B” (2012).
≈ marks a conversion by molar mass, not a printed value. Calls of active or inactive are those of the source. The calls are words filed in the database; no cut-off is given here.

Test system: Mycobacterium tuberculosis
Test: Antimycobacterial activity against Mycobacterium bovis BCG after 2 weeks by spot culture growth inhibition assay
Format: functional
Conditions: variant bovis BCG
Outline: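 BCG grown in rolling bottles in 7H9 + 10% ADC + 0.05% Tween 80 to midexponential phase, quality-checked by Ziehl−Neelsen staining. Culture diluted to 10³ cfu/mL; 10 μL spotted onto 7H10 agar + 10% OADC containing compound, 37 °C for 2 weeks. Controls: DMSO (negative), isoniazid (positive). MIC = lowest concentration with no growth.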

Compound	MIC	MIC (336 h) [µg/mL]
CN(C)CCCOc1c(Br)cc(CCN)cc1Br	inactive	–
CNC(Cc1cc(Br)c(OC)c(Br)c1)C(=O)NCCCOc1c(Br)cc(CCN(C)C)cc1Br.Cl (stereo unspecified) [ANOMOIAN A]	–	25
COc1ccc(C[C@H](N)C(=O)NCCc2cc(Br)c(OCCCN(C)C)c(Br)c2)cc1Br [SUBEREDAMINE A]	–	50 (≈ 78.6 µM)
COc1ccc(C/C(=N\O)C(=O)NCCc2cc(Br)c(OCCCN(C)C)c(Br)c2)cc1Br	–	25 (≈ 38.4 µM)
COc1c(Br)cc(C[C@@H](C(=O)NCCc2cc(Br)c(OCCCN(C)C)c(Br)c2)N(C)C)cc1Br [APLYZANZINE A]	–	25 (≈ 33.6 µM)
CN[C@@H](Cc1ccc(OC)c(Br)c1)C(=O)NCCc1cc(Br)c(OCCCN(C)C)c(Br)c1 [SUBEREDAMINE B]	–	40 (≈ 61.5 µM)
